# High-throughput results from PubChem.
# SR-BI DiI-HDL act: enhances SR-BI lipid uptake from DiI-HDL; AID 504775; hit rate 0.096% among 320,000; activation, % at 12.5 µM; CHO ldlA[mSR-BI] cells, DiI-HDL uptake fluorescence, 3 h; 100 = double the neutral-control signal;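 active = mean replicate activation of at least 60% and every replicate at or above 60%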;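 also: 0% = median plate neutral-control signal and 100% = twice that signal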
#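 Material: SR-BI-overexpressing, LDLR-lacking CHO cells | Dosing: Single compound concentration, delivered by pin transfer | Probe or stimulus: Labelled HDL, 10 µg/mL | Signal: Bottom-read cell fluorescence after medium removal, ex 550/em 595 nm | Schedule: 3 h, 37 °C | Evaluation: HDL uptake via cellular fluorescence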
# dFosB act: mouse delta FosB homodimer activation; AID 493131; purified delta FosB, TAMRA-CDK5 oligo fluorescence polarization; percent of positive-control signal above neutral wells; activation, % at 25 µM; hit rate 0.99% among 340,000;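 active = mean activation above about 17%, with every replicate also reaching it, limit read from the data, passing the limit was not always enough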
# CDK5 p35 inh: CDK5/p35 (human) kinase inhibition. Q00535+Q15078. Recombinant CDK5/p35, ADP-Glo luminescence, 60 min. inhibition, % at 10 µM. hit rate 0.01% among 330,000;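 active = highest replicate inhibition of at least 50% and at least 75% of replicates reaching 50%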;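 also: plate controls were DMSO neutral control for no effect and GW8510 at 10 µM for full effect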
# Target sequence (Q00535 whole entry, looked up): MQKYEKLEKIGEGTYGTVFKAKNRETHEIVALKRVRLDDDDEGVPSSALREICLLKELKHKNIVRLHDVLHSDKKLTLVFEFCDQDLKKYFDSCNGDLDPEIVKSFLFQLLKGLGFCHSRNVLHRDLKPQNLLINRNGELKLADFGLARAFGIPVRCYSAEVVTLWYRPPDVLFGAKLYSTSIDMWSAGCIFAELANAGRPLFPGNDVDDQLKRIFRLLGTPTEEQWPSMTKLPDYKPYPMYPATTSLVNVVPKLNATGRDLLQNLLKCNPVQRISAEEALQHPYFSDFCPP
# Target sequence (Q15078 whole entry, looked up): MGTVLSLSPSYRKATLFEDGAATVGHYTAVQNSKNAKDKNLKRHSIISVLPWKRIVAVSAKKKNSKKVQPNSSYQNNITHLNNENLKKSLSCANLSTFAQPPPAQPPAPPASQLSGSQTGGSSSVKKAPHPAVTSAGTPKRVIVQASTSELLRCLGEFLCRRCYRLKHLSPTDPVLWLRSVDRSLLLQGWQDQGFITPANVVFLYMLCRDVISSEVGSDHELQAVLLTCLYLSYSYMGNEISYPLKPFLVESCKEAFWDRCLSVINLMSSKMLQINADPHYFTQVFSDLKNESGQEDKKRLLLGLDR
# PKA-R2B activ: activates the human PKA-R2B holoenzyme complex | P22694+P31323 | AID 504700 | activation, % at 11.4 µM | PKA-R2B holoenzyme dissociation, Cy5-IP20 fluorescence polarization; R2B truncated from residue 108, S112A mutant; 0% DMSO only, 100% 113 µM cGMP | hit rate 0.079% among 340,000;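 active = activation above a cutoff set at the mean over all compounds plus 3 SD, cut at about 18% in these data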;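 also: higher means more holoenzyme dissociation and a rise in polarization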
# PKA-R1A activ: activators of PKA-R1A complex | activation, % at 11.4 µM | PKA-R1A dissociation, Cy5-IP20 fluorescence polarization; scaled: DMSO 0%, 113 µM cGMP 100% | AID 504707 | P00514+P68181 | hit rate 0.083% among 340,000;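 active = percent activation above the mean of all tested compounds plus 3 SD, cut at about 19% in these data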;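 also: higher means more PKAc released from R1A so a rise in polarization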
# SR-BI HDL uptake: blocks mouse SR-BI lipid uptake from DiI-HDL; inhibition, % at 12.5 µM; hit rate 0.96% among 320,000; ldlA[mSR-BI] CHO cells, DiI-HDL uptake fluorescence, 3 h; Q61009;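 active = mean replicate inhibition of at least 70% and a set share of replicates each scoring 70 or more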;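 also: 0% = median of neutral control wells and 100% = median of positive control wells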
# Active calls of the source: *; ? = inconclusive; . = no result given. Only some compounds are listed: those with a hit (about 2.1% of all), similar ones and a draw of the others.
SMILES,SR-BI DiI-HDL act,dFosB act,CDK5 p35 inh,PKA-R2B activ,PKA-R1A activ,SR-BI HDL uptake
Cc1c(CNCCc2ccccc2Cl)c(C(=O)O)c(C)n1-c1ccccc1,169*,-6,-3,1,2,-169
C[C@@H](C(=O)OCC(=O)c1ccc(F)c(F)c1)N1C(=O)C2CCCCC2C1=O (stereo partly drawn),19,-3,1,1,-4,-19
C=CC(=O)Nc1cccc(N(C)c2ccnc(Nc3ccc(N4CCN(C)CC4)cc3)n2)c1,-5,46*,6,-4,1,5
Cc1ccccc1C(=O)NNC(=O)C1CC(=O)N(Cc2ccccc2)C1 (stereo not drawn),17,-4,3,13,11,-17
CNC(=O)Cn1nc(C)c(S(=O)(=O)N2CCOCC2)c1C,20,5,-1,-6,5,-20
O=C(CCC(=O)NNC(=O)COc1ccccc1)NCc1ccccc1,27,5,0,2,9,-27
COc1ccc(/C(C)=N/NC(=O)c2cc(-c3cccnc3)nc3ccccc23)cc1,10,-5,0,1,-4,-10
Cc1nn(Cc2ccc(Cl)c(Cl)c2)c(C)c1NC(=O)c1cc(-c2ccc3c(c2)OCO3)on1,-13,-11,2,-4,-2,13
CN(C)c1ccc(C=c2c3ccccc3n3c2c2c([n+]3C)CCCC2)cc1,-40,86*,4,-1,0,40
O=C(NNC(=O)c1ccccc1O)c1cc2ccccc2o1,-145,-10,-1,-13,5,145*
COc1ccc(C(=O)Cn2cnc3ccccc3c2=O)cc1OC,-4,-11,-8,-4,-5,4
O=C(Nc1ccc(NC(=O)c2cccs2)cc1)c1ccc2c(c1)OCCO2,.,17*,-1,3,5,.
O=c1c(Cl)c(NCc2ccco2)cnn1C12CC3CC(CC(C3)C1)C2,.,-7,-4,3,11,.
CCCCCCCCCCOC(=O)Cn1c(COc2cccc(C)c2)[n+](C)c2ccccc21,24,?,1,-9,-10,-24
CCc1ccc(/C=C2/SC(=S)N(CC(=O)Nc3nc4ccccc4s3)C2=O)cc1,-1,28*,-1,2,-5,1
O=C(Nc1cccc2[nH]ncc12)c1ccc(F)cc1,7,5,1,-3,19*,-7
Cn1c(C(=O)N2CCN(Cc3ccc4c(c3)OCO4)CC2)cc2c(=O)n(C)c3ccccc3c21,-76,7,0,12,8,76*
COc1ccc(/C=N/Nc2cc(C)nc3ccccc23)cc1,-15,53*,4,-13,1,15
CCc1cc2c(=O)oc(-c3ccc(F)cc3)nc2s1,15,2,1,-4,-14,-15
O=C(CN(C(=O)C1CSC(=O)C1)c1cccc(F)c1)NCc1ccc2c(c1)OCO2 (stereo not drawn),.,-3,-1,0,-3,.
C/C(CCC1CC(C)OC1=O)=N\NC(N)=S (stereo not drawn),-71,1,1,1,-9,71*
COc1cc(OC)c(/C=N/NC(=O)c2ccncc2)c(OC)c1,5,6,0,-7,-5,-5
Cc1nn(-c2ccccc2)c(N2CCCC2)c1/C=N/NC(=S)Nc1cc(C(F)(F)F)ccc1Cl,-86,-10,1,-12,-12,86*
CC(C)(C)c1ccc(OCc2ccc(C(=O)N/N=C3\CC4CC=CC34)cc2)cc1 (stereo not drawn),-79,-1,0,-2,-14,79*
COc1ccc(-c2ccc3c(c2)C2CC3CCN2)cc1 (stereo not drawn),0,5,-1,1,0,0
SMILES,SR-BI DiI-HDL act,dFosB act,CDK5 p35 inh,PKA-R2B activ,PKA-R1A activ,SR-BI HDL uptake
COc1ccc(S(=O)(=O)N2CC(C)N(C(=O)N(C)C)C2C(C)C)cc1 (stereo not drawn),.,3,-1,-3,6,.
CCN1CCN(c2cc(C)c3cc(NC(=O)c4ccc(Br)o4)ccc3n2)CC1,-52,-10,2,-5,-5,52
CC(C)=CCCC1(C)C=Cc2c(c(C)cc3c2[nH]c2cc(O)ccc23)O1 (stereo not drawn),-107,-2,0,-9,-7,107*
O=C(O)c1ccccc1C=NNc1ccccn1,-4,4,2,-8,-6,4
COc1ccccc1CNC(=O)CN1C(=O)COc2ccc(S(=O)(=O)N3CCCCC3)cc21,7,0,1,3,-7,-7
CC(=O)c1ccc(S(=O)(=O)NCCC(=O)OCC(=O)N(Cc2ccccc2)C(C)(C)C)cc1,0,-4,2,-1,-9,0
Cn1c(C(=O)NN)cc2cc(Oc3ccccc3)ccc21,-79,-7,1,-2,4,79*
Nc1c(N(CCC2=CCCCC2)C(=O)Cc2ccc(F)cc2)c(=O)[nH]c(=O)n1Cc1ccccc1,-16,4,1,-6,3,16
O=C(CCc1ccccc1)N1CCN(Cc2ccc(F)cc2Cl)CC1,-15,-2,-2,-5,3,15
CC(=O)/C(=C/N(C)C)C(=O)Nc1ccc(Cl)cc1Cl,-9,1,0,1,0,9
CCCCn1nc(NC(=O)c2cccs2)c2cc3cc(OC)ccc3nc21,-82,-1,1,-5,-6,82*
COCCN(C(=O)CSc1nnc(-c2ccco2)n1C)c1c(N)n(CC(C)C)c(=O)[nH]c1=O,17,5,1,-6,-2,-17
CCCCn1nc2cc(C(=O)NC3CCc4ccccc43)ccc2c1OCC (stereo not drawn),-77,1,-2,1,9,77*
COC(=O)Cn1c(=NC(=O)c2cc(OC)cc(OC)c2)sc2cc(OC)ccc21,-62,12,1,-10,-14,62
COc1ccc(-n2nc3c(N4CCC(C(=O)NCc5cccc(C)c5)CC4)nnc(C)c3c2C)cc1,-40,?,.,-3,-15,40
CC(CCCN1CCCC1)Nc1ccnc2cc(Cl)ccc12 (stereo not drawn),0,42*,0,2,10,0
CCN1C(=O)[C@H]2[C@@H](c3ccc(C(F)(F)F)cc3)N[C@]3(CCCN(CC4CCCCC4)C3=O)[C@H]2C1=O,.,.,.,1,7,.
N#Cc1ccccc1OCC(=O)N1CCN(S(=O)(=O)c2ccc(Cl)cc2)CC1,17,-4,-2,3,1,-17
O=C(N/N=C/c1cc([N+](=O)[O-])ccc1O)c1ccc(COc2ccc3c(c2)CCC3)o1,-136,1,2,-5,-15,136*
